Experimental data from ChEMBL document CHEMBL1129249, “Synthesis and activity of a novel series of 3-biarylquinuclidine squalene synthase inhibitors” (J Med Chem, 1996).

system: Rattus norvegicus; experiment: Inhibition of cholesterol biosynthesis from mevolanate after oral dosing to rat; type: functional
How it was run: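 Rats were dosed orally, and cholesterol synthesis from mevalonate was then measured. ED50 (mg/kg) was derived from dose–response data and reported with 95% confidence limits.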

Row | Structure (SMILES) | ED50
1 | OC1(c2ccc(-c3ccncc3)cc2)CN2CCC1CC2 (stereo unspecified) | 2.7 mg/kg

biological target: T1, Squalene synthase (Rattus norvegicus, UniProt Q02769); experiment: In vitro inhibition against rat microsomal squalene synthase (SS)
T1 sequence (Q02769 whole entry): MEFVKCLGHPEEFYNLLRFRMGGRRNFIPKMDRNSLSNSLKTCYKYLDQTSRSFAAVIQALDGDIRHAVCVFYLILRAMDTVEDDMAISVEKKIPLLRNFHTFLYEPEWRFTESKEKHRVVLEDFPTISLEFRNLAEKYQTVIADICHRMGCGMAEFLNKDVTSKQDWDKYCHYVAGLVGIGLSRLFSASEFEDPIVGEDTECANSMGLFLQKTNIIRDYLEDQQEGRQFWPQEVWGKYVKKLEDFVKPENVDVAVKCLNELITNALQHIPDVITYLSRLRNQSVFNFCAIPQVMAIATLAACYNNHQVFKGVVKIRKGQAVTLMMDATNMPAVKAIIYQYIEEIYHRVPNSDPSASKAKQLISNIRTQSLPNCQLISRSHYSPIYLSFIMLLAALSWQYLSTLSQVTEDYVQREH
How it was run: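 Squalene synthase came from rat microsomes. Inhibition was tested in phosphate buffer. IC50 values are from duplicate determinations (n = 2).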

Row | Structure (SMILES) | IC50
2 | [O-][S+](CC1(O)CN2CCC1CC2)c1ccc(-c2ccccc2)cc1 (stereo unspecified) | > 2500 nM
3 | O=S(=O)(CC1(O)CN2CCC1CC2)c1ccc(-c2ccccc2)cc1 (stereo unspecified) | > 2500 nM
4 | OC1(c2ccc(-c3ccccn3)cc2)CN2CCC1CC2 (stereo unspecified) | 240 nM
5 | OC1(c2ccc(C3OCCCO3)cc2)CN2CCC1CC2 (stereo unspecified) | > 2500 nM
6 | C1=C(c2ccc(-c3ccccc3)cc2)C2CCN1CC2 | 18 nM
7 | OC1(C#Cc2ccc(-c3ccccc3)cc2)CN2CCC1CC2 (stereo unspecified) | 3 nM
8 | OC1(c2cccc(-c3ccccc3)c2)CN2CCC1CC2 (stereo unspecified) | 60 nM
9 | COC1(c2ccc(-c3ccccc3)cc2)CN2CCC1CC2 (stereo unspecified) | > 2500 nM
10 | OC1(c2ccc(-c3nccs3)cc2)CN2CCC1CC2 (stereo unspecified) | 30 nM
11 | OC1(c2ccccc2)CN2CCC1CC2 (stereo unspecified) | > 2500 nM
12 | O=S(=O)(c1ccc(-c2ccccc2)cc1)C1CN2CCC1CC2 (stereo unspecified) | > 2500 nM
13 | OC1(c2ccc(-c3cnc4ccccc4c3)cc2)CN2CCC1CC2 (stereo unspecified) | 200 nM
14 | OC1(c2ccc(-c3ccc(F)cc3)cc2)CN2CCC1CC2 (stereo unspecified) | 18 nM
15 | OC1(c2ccc(C3CCCCC3)cc2)CN2CCC1CC2 (stereo unspecified) | 190 nM
16 | O=C(NC1CN2CCC1CC2)c1ccc(-c2ccccc2)cc1 (stereo unspecified) | 1200 nM
17 | c1ccc(-c2ccc(CCC3CN4CCC3CC4)cc2)cc1 (stereo unspecified) | 5 nM
18 | OC1(COc2ccc(-c3ccccc3)cc2)CN2CCC1CC2 (stereo unspecified) | 13 nM
19 | OC1(c2ccc(-c3cccs3)cc2)CN2CCC1CC2 (stereo unspecified) | 40 nM
20 | OC1(c2ccc(-c3ncccn3)cc2)CN2CCC1CC2 (stereo unspecified) | 30 nM
21 | C(=C\C1CN2CCC1CC2)/c1ccc(-c2ccccc2)cc1 (stereo unspecified) | 4 nM

Row | Structure (SMILES) | IC50
22 | OC1(c2ccc(-c3cccs3)s2)CN2CCC1CC2 (stereo unspecified) | > 2500 nM
23 | c1ccc(-c2ccc(C3CN4CCC3CC4)cc2)cc1 (stereo unspecified) | 11 nM
24 | OC(c1ccc(-c2ccccc2)cc1)C1CN2CCC1CC2 (stereo in doubt; 32) | 2500 nM
25 | OC1(c2ccc(-c3ccccc3)cc2)CN2CCC1CC2 (stereo in doubt; 2a(-)) | 121 nM
26 | CC(C)=CCC/C(C)=C/CC/C(C)=C/COCC1(O)CN2CCC1CC2 (stereo unspecified) | 60 nM
27 | CC(C)=CCC/C(C)=C/CC/C(C)=C/COC1CN2CCC1CC2 (stereo unspecified) | 70 nM
28 | O=S(=O)(NC1CN2CCC1CC2)c1ccc(-c2ccccc2)cc1 (stereo unspecified) | > 2500 nM
29 | OC1(c2ccc(-c3ccncc3)cc2)CN2CCC1CC2 (stereo unspecified) | 161 nM
30 | c1ccc(-c2ccc(CC3CN4CCC3CC4)cc2)cc1 (stereo unspecified) | 27 nM
31 | OC1(c2ccc(-c3nc4ccccc4s3)cc2)CN2CCC1CC2 (stereo unspecified) | 6 nM
32 | OC1(c2ccc(-c3ccccc3)cc2)CN2CCC1CC2 (stereo in doubt; 2a(+)) | 7 nM
33 | OC1(CCc2ccc(-c3ccccc3)cc2)CN2CCC1CC2 (stereo unspecified) | 7 nM
34 | OC1(CSc2ccc(-c3ccccc3)cc2)CN2CCC1CC2 (stereo unspecified) | 8 nM
35 | OC1(c2ccc(-c3cccnc3)cc2)CN2CCC1CC2 (stereo unspecified) | 270 nM
36 | Oc1ccc(-c2ccc(C3(O)CN4CCC3CC4)cc2)cc1 (stereo unspecified) | 132 nM
37 | OC1(c2ccc(-c3ccc(-c4ccccc4)cc3)cc2)CN2CCC1CC2 (stereo unspecified) | 370 nM
38 | C(=C/C1CN2CCC1CC2)/c1ccc(-c2ccccc2)cc1 (stereo unspecified) | 580 nM
39 | OC1(c2ccc(-c3ccccc3)cc2)CN2CCC1CC2 (stereo in doubt; 2) | 16 nM
40 | OC(c1ccc(-c2ccccc2)cc1)C1CN2CCC1CC2 (stereo in doubt; 33) | 2500 nM
41 | OC1(c2cnc(-c3ccccc3)s2)CN2CCC1CC2 (stereo unspecified) | 60 nM
